Assay results gathered from unrelated publications.
Lines come from different studies, so protocols differ.
Target: Phosphatidylinositol 4-phosphate 5-kinase type-1 alpha (PIP5K1A, Homo sapiens, UniProt Q99755)

Compound | read-out | method | tested at | remaining binding
CN(C)c1ncc(F)c(-c2cnn3ncccc23)n1 | binding | – | 1 µM | 100%
CNC(=O)[C@@H]1CC[C@@H](n2c(-c3ccc4cnccc4c3)nc3ccc(C(=O)NCc4cccc(C(N)=O)c4)cc32)C1 | binding | competition with immobilised ligand | 1 µM | 92%
CN(C)c1nccc(-c2cnn3ncccc23)n1 | binding | – | 1 µM | 100%
O=C(O)c1cc(-c2ccc(C3CCNCC3)cc2)c2ccc(-c3ccc(C(F)(F)F)cc3)cc2c1 | cell-free assay | competition with immobilised ligand | 1 µM | 78%
C[C@H]1CCN(c2nccc(-c3cnn4ncccc34)n2)C1 | binding | – | 1 µM | 47%
CC(=O)c1c(NS(C)(=O)=O)c2cc(-c3ccc(Cl)cc3)c(-c3ccc(Cl)cc3Cl)nc2n(C)c1=O | cell-free assay | competition with immobilised ligand | 1 µM | 97%
Cc1cnn2ncc(-c3ccnc(N(C)C)n3)c2c1 | binding | – | 1 µM | 100%
Cc1cnc(Nc2ccc(C(=O)N3CCC(N4CCCC4)CC3)cc2)nc1-c1cc2ccccc2s1 | binding | competition with immobilised ligand | 1 µM | 1.5%
Cc1c[nH]c2nccc(Oc3c(F)cc(Nc4cc(Cl)nc(N)n4)cc3F)c12 | cell-free assay | competition with immobilised ligand | 0.1 µM | 68%
F[C@@H]1CCN(c2nccc(-c3cnn4ncccc34)n2)C1 | binding | – | 1 µM | 100%
C[C@@H](c1ccc(-n2cnc3c(N)ncnc32)cc1)N1CCc2nn(C)c(Cc3ccccc3)c2C1=O | binding | competition with immobilised ligand | 0.1 µM | 87%
CN(C(=O)c1ccccc1)c1cc(N(C)c2ccc3c(c2)CCc2ccc(C(=O)NCCN4CCOCC4)cc2C3=O)ccc1F | cell-free assay | competition with immobilised ligand | 1 µM | 100%
O=C(c1ccc(Nc2nccc(-c3cc4ccccc4s3)n2)cc1)N1CCC(N2CCCC2)CC1 | binding | competition with immobilised ligand | 1 µM | 2.8%
O=C(NCC1CCOCC1)c1n[nH]cc1NC(=O)c1c(F)cccc1F | binding | competition with immobilised ligand | 1 µM | 100%
O=C(c1ccc(Nc2ncc(Cl)c(-c3cc4ccccc4s3)n2)cc1)N1CCC(N2CCCC2)CC1 | binding | competition with immobilised ligand | 1 µM | 2.2%
Cc1cc(NC(=O)c2cccc(S(F)(F)(F)(F)F)c2)cc(-n2ccn3nc(-c4cccnc4)cc23)c1 | cell-free assay | competition with immobilised ligand | 1 µM | 100%
COc1ccnn2ncc(-c3ccnc(N(C)C)n3)c12 | binding | – | 1 µM | 72%
COc1cc(-c2cn(C3CCc4ccccc4N(CC(F)(F)F)C3=O)nn2)ccc1-n1ccc(C)n1 (stereo not shown) | cell-free assay | competition with immobilised ligand | 1 µM | 96%
Cc1nc(NC(=O)N2CCC[C@H]2C(N)=O)sc1-c1ccnc(C(C)(C)C(F)(F)F)c1 | binding | competition with immobilised ligand | 10 µM | 59%
Nc1ncc2c(n1)-c1c([nH]c3ccc(C#CC4CC4)cc13)CCCC2 | binding | competition with immobilised ligand | 1 µM | 99%
CN(C)CC#Cc1ccc(OCCCc2sc(N3CCc4cccc(C(=O)Nc5nc6ccccc6s5)c4C3)nc2C(=O)O)c(F)c1 | cell-free assay | competition with immobilised ligand | 1 µM | 100%
CN(CCCC(F)(F)F)c1nccc(-c2cnn3ncccc23)n1 | binding | – | 1 µM | 100%
